Measurements pooled from the literature.
Each line is one published result; the experiments were not run side by side.
Observed: cell growth or viability

COc1cccc2c1C(=O)c1c(O)c3c(c(O)c1C2=O)C[C@@](O)(C(=O)CO)C[C@@H]3O[C@H]1C[C@H](N)[C@H](O)[C@H](C)O1 — IC50 (MOLT-3; XTT; 75 h): 46 nM
COC[C@H](NC(=O)c1ccn(S(C)(=O)=O)c1)C(=O)Nc1nc(-c2cccc(N3C[C@@H](C)O[C@@H](C)C3)n2)cs1 — IC50 (NCI-H1944; ATP luminescence; 7 days): 45.1 nM
O=C(NO)c1ccc(Cn2cnc3c(Nc4cccc([N+](=O)[O-])c4)ncnc32)cc1 — IC50 (NALM-6; MTT; 72 h): 1900 nM
CN(C)C(=O)c1cc2cnc(Nc3ccc(-c4ccc5c(=O)cc(N6CCOCC6)oc5c4)cc3)nc2n1C1CCCC1 — IC50 (Hs68; ATP luminescence; 72 h): 1150 nM
Nc1ccccc1NC(=O)c1ccc(Cn2cnc3c(Nc4ccc(Cl)cc4)ncnc32)cc1 — IC50 (NALM-6; MTT; 72 h): 1550 nM
C(=N\Nc1cc(N/N=C/c2ccc3ccccc3n2)nc(-c2ccccc2)n1)/c1ccc2ccccc2n1 — IC50 (L02; MTT; 48 h): > 100000 nM
O=C(CCc1ccc(Cl)cc1)N1C(=O)C(=Nc2ccc(Cl)cc2Br)c2ccccc21 — IC50 (L02; MTT; 48 h): > 100000 nM
Cc1nc(Nc2ncc(C(=O)Nc3c(C)cccc3Cl)s2)cc(N2CC[C@H](O)C2)n1 — IC50 (REH; ATP luminescence; 72 h): > 10000 nM
CC1=CC(=O)c2ccccc2C1=O — IC50 (MOLT-3; XTT): 10300 nM
C=C[C@]1(C)C=C2CC[C@H]3C(C)(C)CCC[C@]3(C)[C@H]2CC1 — IC50 (MOLT-3; XTT; 75 h): 125000 nM
Cc1cc(Nc2ncnc3ccc(NC4=NC(C)(C)CO4)cc23)ccc1Oc1ccn2ncnc2c1 — IC50 (HCC1419; ATP luminescence): 30.2 nM
CC(C)(C)c1cnc(CSc2cnc(NC(=O)C3CCN(C(=O)CCCCCCCN4Cc5cc6c(cc5C4)C(=O)N(C4CCC(=O)NC4=O)C6=O)CC3)s2)o1 (stereo not drawn) — IC50 (NALM-6; MTT): 23.4 nM
CC(C)c1cccc(C(C)C)c1N=C1C(=O)N(Cc2cccc(Cl)c2)c2ccccc21 — IC50 (L02; MTT; 48 h): 72500 nM
COc1c(Cl)cccc1Nc1c(-c2ccncc2OC[C@@H]2COCCO2)[nH]c2c1C(=O)NCC2 — IC50 (HCC1419; ATP luminescence): 6.4 nM
COc1cc(N=C2C(=O)Nc3ccccc32)cc(OC)c1 — IC50 (L02; MTT; 48 h): > 100000 nM
COc1cc([C@@H]2c3cc4c(cc3[C@@H](O[C@@H]3O[C@@H]5CO[C@@H](C)O[C@H]5[C@H](O)[C@H]3O)[C@H]3COC(=O)[C@H]23)OCO4)cc(OC)c1O — IC50 (MOLT-3; XTT; 75 h): 78 nM
C=CCN1C(=O)C(=Nc2cccc(C)c2)c2ccccc21 — IC50 (L02; MTT; 48 h): 14100 nM
COc1ccc(Nc2ncnc3c2ncn3Cc2ccc(C(=O)NO)cc2)cc1 — IC50 (NALM-6; MTT; 72 h): 2010 nM
CC(C)c1cccc(C(C)C)c1N=C1C(=O)N(Cc2ccccc2)c2ccccc21 — IC50 (L02; MTT; 48 h): 59000 nM
O=C(NO)c1ccc(Cn2cnc3c(Nc4ccc(F)c(Cl)c4)ncnc32)cc1 — IC50 (NALM-6; MTT; 72 h): 2020 nM
O=C1C(=Nc2ccc(Cl)cc2)c2ccccc2N1Cc1cccc(Cl)c1 — IC50 (L02; MTT; 48 h): 32000 nM
Cc1ncsc1-c1ccc(CNC(=O)[C@@H]2C[C@@H](O)CN2C(=O)[C@@H](NC(=O)C2(F)CC2)C(C)(C)C)c(OCCOc2ccc(CN3CCN(c4cc(-c5ccccc5O)nnc4N)CC3)cc2)c1 — IC50 (NCI-H1944; ATP luminescence; 7 days): 168 nM
O=C1C(=Nc2ccc(Cl)cc2Br)c2ccccc2N1Cc1ccc(Br)cc1 — IC50 (L02; MTT; 48 h): 7750 nM
C(=N\Nc1cc(N/N=C/c2cccc3cccnc23)nc(-c2ccccc2)n1)/c1cccc2cccnc12 — IC50 (L02; MTT; 48 h): > 100000 nM
